Active and inactive are the calls of the source. The rule behind the calls is not given here.

These results are taken from ChEMBL document CHEMBL3259788, “Influence of the alkylsulfonylamino substituent located at the 6-position of 2,2-dimethylchromans structurally related to cromakalim: from potassium channel openers to calcium entry blockers?” (Eur J Med Chem, 2014).

For test [1], the system named is Thoracic aorta. The experiment in a line: Ratio of EC50 for myorelaxant activity in endothelium-free rat thoracic aorta presence of 10 uM of KATP channel blocker glibenclamide to EC50 for myorelaxant activity in endothelium-free rat thoracic aorta absence of KATP channel blocker glibenclamide. It is filed as functional. The procedure, abridged: (§1)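 Transverse thoracic aorta rings (3–4 mm), cleaned of fat and connective tissue and equilibrated 60 min, recorded isometrically by force transducer. Contraction induced with 30 or 80 mM KCl. After tension stabilized, drug added cumulatively up to maximal relaxation or 300 µM. Glibenclamide at 1 or 10 µM present throughout where stated. EC50 is the concentration giving 50% inhibition of the KCl plateau, from concentration-response curves. Mean ± SEM (n).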

Test [2] has as its system Thoracic aorta. The experiment in a line: Myorelaxant activity in endothelium-free rat thoracic aorta assessed as inhibition of 80 mM of KCl-induced contraction. It is filed as functional, tissue-based. In a few lines:
as §1

Test [3] deals with Thoracic aorta. The experiment in a line: Myorelaxant activity in endothelium-free rat thoracic aorta assessed as inhibition of 30 mM of KCl-induced contraction in presence of 10 uM of KATP channel blocker glibenclamide. The class given is functional, tissue-based. In a few lines:
as §1

Test [4] has as its system Thoracic aorta. The experiment in a line: Ratio of EC50 for myorelaxant activity in endothelium-free rat thoracic aorta presence of 1 uM of KATP channel blocker glibenclamide to EC50 for myorelaxant activity in endothelium-free rat thoracic aorta absence of KATP channel blocker glibenclamide. It is filed as functional. In a few lines: as §1
The test system of test [5] is Thoracic aorta. The experiment in a line: Myorelaxant activity in endothelium-free rat thoracic aorta assessed as inhibition of 30 mM of KCl-induced contraction. It is filed as functional, tissue-based. In a few lines:
as §1

Test [6] deals with Thoracic aorta. The test is described as follows: Myorelaxant activity in endothelium-free rat thoracic aorta assessed as inhibition of 30 mM of KCl-induced contraction in presence of 1 uM of KATP channel blocker glibenclamide. It is filed as functional, tissue-based. The procedure, abridged: as §1
Test [7] is described as follows: Inhibition of glucose-induced insulin secretion in rat pancreatic islets assessed as residual insulin release level at 10 uM preincubated for 30 mins measured after 90 mins radioimmunology analysis. The class given is functional. In a few lines:
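Batches of 10 rat islets preincubated 30 min at 37 °C in bicarbonate salt medium with 2.8 mM glucose and 0.5% albumin, gassed O2/CO2 (95/5). Then incubated 90 min at 37 °C with 16.7 mM glucose plus drug. Insulin measured by radioimmunoassay against a rat insulin standard and expressed as % of drug-free 16.7 mM glucose control. Mean ± SEM (n).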

The subject of test [8] is Thoracic aorta. The test is described as follows: Inhibition of 80 mM of KCl-induced Ca2+ outflow in endothelium-free rat thoracic aorta assessed 45Ca outflow per min at 30 uM (reference value: 6.06 +/- 0.36%). The arrangement: scale not given: the % may be the effect or the level left. It is filed as functional.
Test [9] deals with Thoracic aorta. The test is described as follows: Effect on 86Rb fractional flow rate in endothelium-free rat thoracic aorta at 25 to 100 uM. It is filed as functional, tissue-based. The procedure, abridged:
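Prelabelled 86Rb (42K substitute) efflux: pairs of 2 mm aortic rings preincubated 30 min at 37 °C in bicarbonate salt solution gassed O2/CO2 (95/5), loaded 60 min with 86Rb, washed, then perifused at 1.0 mL/min with 30 mM K+ medium throughout. Effluent collected per min from 31st to 90th min. Fractional outflow rate (% of instantaneous ring content per min) from scintillation counts.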

As usually defined, the EC50 is the concentration giving half of the maximal effect. For the compound `CC1=Nc2ccc(Cl)cc2S(=O)(=O)N1` [DIAZOXIDE], the “Ratio EC50” value was determined as 8 in test [1] and 4.4 in test [4]. Further, the EC50 in test [2] is more than 300 µM; in test [5] it was 26.1 µM. The inhibition result in test [3] and in test [6] was “Dose-dependent effect” each time. In addition, the Activity in test [7] is 80.8%.
On to `CCS(=O)(=O)Nc1ccc2c(c1)C(NC(=O)Nc1ccc(Cl)cc1)CC(C)(C)O2` (centres undefined), for which, in test [5], the 50% effective concentration (EC50) was more than 10 µM. Moreover, in test [7], the Activity turned out to be 78.1%.
As for `COc1ccc(CCN(C)CCCC(C#N)(c2ccc(OC)c(OC)c2)C(C)C)cc1OC` (centres undefined) [VERAPAMIL], the EC50 worked out at 0.052 µM in [2], 0.035 µM in test [3], 0.031 µM in [5] and 0.038 µM in test [6]. Besides, the inhibition entry in test [5] is “Dose-dependent effect”.
In the case of `CCS(=O)(=O)Nc1ccc2c(c1)C(NC(=S)Nc1ccc(C#N)cc1)CC(C)(C)O2` (centres undefined), in [5], the half-maximal effective concentration (EC50) is 12 µM. Also, the Activity in [7] was 57.9%.
For the compound `CCS(=O)(=O)Nc1ccc2c(c1)C(NC(=O)Nc1ccc(C#N)cc1)CC(C)(C)O2` (centres undefined), in test [5], the half-maximal effective concentration (EC50) is 11.8 µM. Further, in test [7], the Activity is listed as 73.6%.
Turning to `CCS(=O)(=O)Nc1ccc2c(c1)C(NC(=O)Nc1cccc(C#N)c1)CC(C)(C)O2` (centres undefined), the EC50 in [5] is 9.5 µM. Also, the Activity in test [7] came out at 75.6%.
Consider `CC1(C)CC(NC(=O)Nc2cccc(C#N)c2)c2cc(NS(C)(=O)=O)ccc2O1` (centres undefined), for which the EC50 in test [5] is 9.3 µM. Moreover, the Activity in [7] was found to be 84.4%.
As to `CC1(C)CC(NC(=S)Nc2ccc(Cl)cc2)c2cc(NS(C)(=O)=O)ccc2O1` (centres undefined), in test [5], the concentration for a half-maximal effect (EC50) amounted to 11.6 µM. Moreover, the Activity in test [7] is on record as 63.9%.
The like results for `CC1(C)CC(NC(=O)Nc2ccc(Cl)cc2)c2cc(NS(C)(=O)=O)ccc2O1` (centres undefined) were, in that order, more than 30 µM and 88.5%.
`CCS(=O)(=O)Nc1ccc2c(c1)C(NC(=S)Nc1cccc(Cl)c1)CC(C)(C)O2` (centres undefined): the concentration for a half-maximal effect (EC50) in test [5] is 9.8 µM. Also, the Activity in test [7] was determined as 54.3%.
Turning to `CC1(C)CC(NC(=S)Nc2cccc(Cl)c2)c2cc(NS(C)(=O)=O)ccc2O1` (centres undefined), the EC50 in test [2] is 16.8 µM; in test [3], 15.7 µM; in test [5], 9.8 µM; in test [6], 16.6 µM. Further, the results for the Activity in [8] and in [7] were 3.68% and 69.2%, respectively. Further, the result in [9] was inactive. Also, the inhibition result in test [5] is “Dose-dependent effect”.
Consider `CC1(C)CC(NC(=S)Nc2cccc(C#N)c2)c2cc(NS(C)(=O)=O)ccc2O1` (centres undefined), for which the concentration for a half-maximal effect (EC50) in test [5] turned out to be 9.8 µM. For the same compound, the Activity in [7] worked out at 91.7%.
The like results for `CC1(C)CC(NC(=O)Nc2ccc(C#N)cc2)c2cc(NS(C)(=O)=O)ccc2O1` (centres undefined) were, in that order, 19.8 µM and 81.6%.
`CCS(=O)(=O)Nc1ccc2c(c1)C(NC(=S)Nc1ccc(Cl)cc1)CC(C)(C)O2` (centres undefined): the concentration for a half-maximal effect (EC50) in test [5] was 5.1 µM. In addition, the Activity in [7] stood at 49.1%.
Regarding `CCS(=O)(=O)Nc1ccc2c(c1)C(NC(=S)Nc1cccc(C#N)c1)CC(C)(C)O2` (centres undefined), in test [5], the 50% effective concentration (EC50) turned out to be 12.1 µM. Also, in test [7], the Activity is on record as 64.7%.
On to `CC1(C)CC(NC(=S)Nc2ccc(C#N)cc2)c2cc(NS(C)(=O)=O)ccc2O1` (centres undefined), for which the EC50 in test [5] came out at 11.6 µM. Also, the Activity in [7] is given as 81.7%.
The like results for `CCS(=O)(=O)Nc1ccc2c(c1)C(NC(=O)Nc1cccc(Cl)c1)CC(C)(C)O2` (centres undefined) were, in that order, 17.2 µM and 72.1%.
Consider `CC1(C)CC(NC(=O)Nc2cccc(Cl)c2)c2cc(NS(C)(=O)=O)ccc2O1` (centres undefined), for which, in test [5], the EC50 was determined as 15.2 µM. For the same compound, the Activity in test [7] stood at 94.5%.
For `CC1(C)Oc2ccc(C#N)cc2C(N2CCCC2=O)C1O` (racemic) [CROMAKALIM], the “Ratio EC50” value turned out to be 130 in test [1] and 10 in test [4]. Moreover, the EC50 turned out to be 138 µM in [2], 28.8 µM in [3], 0.13 µM in test [5] and 2.5 µM in test [6]. In addition, the inhibition entry in [3] and in [6] was “Dose-dependent effect” throughout. Moreover, in test [7], the Activity is given as 94.4%.
